In the library only some 2.4% were active in any assay of this set; here they are far more common.
JMJD2C inh = human JMJD2C demethylase inhibition; AID 2099; GST-JMJD2C(1-420) H3K9me3 demethylation, DELFIA europium; hit rate 0.069% among 330,000; inhibition, % at 2.35 µM; Q9H3R0;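 active = more than half of a compound's replicate wells show inhibition beyond 50%, single wells judged on their own value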;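 note: signal counts dimethyl H3K9 product captured on neutravidin plate; 0% = median of DMSO wells and 100% = 0.3 times that DMSO median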
SIAE inh = human SIAE inhibition, primary screen. Q9HAT2. hit rate 0.69% among 370,000. SIAE FP-Rh probe binding, fluorescence polarization. inhibition, % at 9.66 µM;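 active = inhibition above a cutoff: mean of compounds within the control limits plus 3 SD of those, cut at about 17% in these data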;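 note: 0% = plate median of compound wells and 100% = probe without SIAE protein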
PRMT1 FP inh = PRMT1 (human) inhibition, primary screen; recombinant PRMT1, activity-based probe fluorescence polarization; inhibition, % at 2.79 µM; hit rate 1.3% among 370,000; AID 652257;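 active = inhibition above about 21% made by adding two undisclosed values, limit read from the data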
Target sequence (Q99873 whole entry, looked up): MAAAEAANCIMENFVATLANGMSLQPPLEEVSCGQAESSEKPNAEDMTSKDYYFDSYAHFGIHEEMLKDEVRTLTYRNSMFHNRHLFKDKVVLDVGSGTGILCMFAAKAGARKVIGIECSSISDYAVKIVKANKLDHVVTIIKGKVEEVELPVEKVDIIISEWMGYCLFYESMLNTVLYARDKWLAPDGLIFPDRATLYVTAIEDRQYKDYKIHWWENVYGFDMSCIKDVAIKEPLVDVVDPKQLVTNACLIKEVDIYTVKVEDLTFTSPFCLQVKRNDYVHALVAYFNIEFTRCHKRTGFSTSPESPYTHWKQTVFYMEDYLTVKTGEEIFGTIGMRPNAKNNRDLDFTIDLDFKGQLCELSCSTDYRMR
HTRA1 inhibitor = inhibitors of human serine peptidase HTRA1; recombinant HTRA1, FP-rhodamine activity-based probe, fluorescence polarization; hit rate 0.5% among 340,000; inhibition, % at 5.96 µM; in the data active = inhibition above about 36%;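 note: 0% = enzyme with DMSO and 100% = wells lacking enzyme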
mABHD4 FP = inhibitors of mouse ABHD4. hit rate 0.54% among 370,000. AID 720543. purified mABHD4, FP-Rh probe fluorescence polarization. Q8VD66. inhibition, % at 8.92 µM;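 active = inhibition exceeding the mean over every tested compound plus 3 SD, cut at about 30% in these data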;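 note: 0% = plate median of compound wells and 100% = S159A mutant with DMSO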
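Assay system: mABHD4 protein; medium: HEPES pH 7.0, NaCl, Pluronic buffer; dosing: 8.92 µM, single dose; schedule: 45 min + 60 min at 25 °C; signal: FP readout, ex 525 nm / em 598 nm; read-out: normalized percent inhibition of probe labeling; repeats: single replicate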
SIAE confirm = human SIAE inhibition, confirmation; hit rate 13% among 2,300; shares compounds with SIAE inh; SIAE FP-Rh activity-based probe, fluorescence polarization; inhibition, % at 9.66 µM; AID 1117263;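 active = mean inhibition of the replicates above the hit cutoff set in the primary screen, cut at about 17% in these data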;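 note: 0% = SIAE with DMSO and probe and 100% = probe without SIAE; inhibitors lower polarization as more probe stays unbound to SIAE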
The depositor's hits bear a star; / = no result given.

SMILES	JMJD2C inh	SIAE inh	PRMT1 FP inh	HTRA1 inhibitor	mABHD4 FP	SIAE confirm
Cc1ccc(NC(=O)CSCC(=O)Nc2cc(S(=O)(=O)N3CCOCC3)ccc2OC(C)C)cc1	/	-5	-1	1	6	/
CS(=O)(=O)N[C@@H]1C[C@@H]2O[C@H](CO)CC[C@@H]2O[C@@H]1CCc1ccc(/C=C/c2ccccc2)cc1	/	-2	-2	/	-7	/
C/C(=N\NC(N)=S)C1=CCC2C3CC[C@H]4CC(O)CC[C@]4(C)C3CC[C@]12C (stereo partly specified)	-6	1	5	-11	-2	/
O=C(N=Nc1c(O)[nH]c2c(Cl)cc(Cl)cc12)c1ccccc1O	/	29*	3	/	20	-3
CC1=C(C)C(=O)C(N2CCOCC2)=CC1=O	-21	-2	-2	1	12	/
CCOc1ccccc1NC(=O)N1CCc2ccccc2C1	61	18*	0	8	-1	-1
COc1ccc(OC)c(S(=O)(=O)N2CCC(C(=O)N3CCN(C4CCCCC4)CC3)CC2)c1	/	3	0	/	6	/
O=C(O)c1ccc(C2(c3ccc(C(=O)O)cc3)OC(=O)c3ccccc32)cc1	-2	-4	0	-5	1	/
C(=CCSc1ccccn1)CSc1ccccn1	/	-3	-1	/	1	/
Nc1ccn([C@@H]2O[C@H](C(=O)N[C@H](Cc3ccccc3)C(=O)NCc3cccc4c3OCO4)[C@@H](O)[C@H]2O)c(=O)n1	/	7	-1	/	-1	/
Cc1nnc(SCC(=O)Nc2sccc2C#N)s1	0	0	9	1	7	/
CC(C)NC(=O)C1CC(=O)N(CCc2ccc(F)cc2)C1 (stereo unspecified)	/	-1	-1	-1	6	/
COc1cc2ncnc(NCCCN3CCOCC3)c2cc1OC	21	38*	-8	-1	-1	1
CCOC(=S)SCc1cn2ccccc2n1	-4	-1	10	0	2	/
O=[N+]([O-])c1ccc2c(c1)/C(=N\O)c1ccccc1-2	-33	-22	-1	-7	-5	/
CSc1nnc(NC(=O)c2ccc3c(c2)OCO3)s1	-2	1	0	-3	5	/
CCOc1ccc(CNc2ccc3c(c2)ncn3C(C)(C)C)cc1	19	22*	1	4	0	-2
O=C(O)c1ccc(-c2cccc([N+](=O)[O-])c2)o1	6	-3	2	-4	3	/
CCC(C)[C@H](NC(=O)Nc1ccccc1F)C(=O)OC (stereo partly specified)	-8	22*	-2	-2	3	0
Cc1nn(-c2ccccc2)c(C)c1C=NNC(=O)CSc1nc2ccccc2n1C	/	0	6	/	-3	/
CCOC(=O)N1CCN(C(=O)COc2cccc3c2CCN(CC)C3=O)CC1	5	20*	4	-3	2	-1
O=C(C[N+]12CC[N+](CC(=O)c3ccc(F)cc3)(CC1)CC2)c1ccc(F)cc1	-4	-2	11	24	-8	/
Cc1ccc(C)c(Cn2c(=O)n(CCC(=O)NCc3ccco3)c(=O)c3ccccc32)c1	11	-18	-1	1	-2	/
FC(F)(F)c1nnc2ccc(N3CCCCC3)nn12	-2	-1	-1	/	6	/
Fc1cc(F)c(CSc2nnc(-c3cccnc3)n2Cc2ccccc2)cc1F	/	-6	-1	/	-7	/
SMILES	JMJD2C inh	SIAE inh	PRMT1 FP inh	HTRA1 inhibitor	mABHD4 FP	SIAE confirm
COc1cc(CNc2ccc(N3CCOCC3)cc2)ccc1OCC(=O)NC(C)(C)C	-6	19*	3	10	17	5
COc1ccc([C@H]2OC(=O)C[C@@H]2C(=O)N2CCCCC2)cc1OC	/	0	-1	/	5	/
CN(C)C1=C(Cl)C(=O)N(c2ccc(Cl)c(Cl)c2)C1=O	11	19*	14	-62	5	1
COc1ccc(-n2c(Cc3cccn3C)nnc2SCC(=O)Nc2nccs2)cc1	7	17*	7	7	0	3
CS(=O)(=O)N(CC(=O)NCCSC1CCCCC1)c1cccc(F)c1	2	18*	-1	0	8	1
CCN(CC)CCCn1c2c(c(SCC(=O)Nc3ccccc3Cl)nc1=O)CCC2	-5	18*	-2	-6	3	-1
O=C1[C@@H](C2CC2)[C@@H]2c3ccccc3C=NN2[C@@H]2c3ccccc3C=NN12	/	23*	-3	/	-2	-3
O=C(O)CCN1CC2([N+](=O)[O-])C=CC(=O)C([N+](=O)[O-])(C1)C2CC(=O)c1ccccc1 (stereo unspecified)	-4	17*	11	-2	27	3
O=S(=O)(c1ccccc1)c1cc(O)ccc1O	-8	3	5	5	2	/
COc1ccc(Nc2ncnc3sc(-c4ccccc4)cc23)cc1	-7	33*	4	-20	1	1
Nc1[nH]n(-c2ccccc2)c(=O)c1N=Nc1ccccc1	15	11	-1	25	26	/
CCc1cccc(C)c1NC(=O)COC(=O)c1cc([N+](=O)[O-])ccc1N1CCOCC1	-2	19*	-3	4	5	0
COc1ccc(Nc2ccc(S(=O)(=O)N3CCCCC3)cc2[N+](=O)[O-])cc1Cl	8	25*	0	6	14	-1
CCc1ccc(/C=C2/SC(N3CCOCC3)=NC2=O)cc1	-6	18*	3	-2	-3	4
CCC[C@H]1[C@@H](OC(=O)NCc2ccc(C)o2)CC[C@@]23CCCN2C(=O)CCC[C@@H]13	/	-1	13	/	3	/
FC(F)(F)C(F)(F)c1nnc2ccc(-n3ccnc3)nn12	-2	17*	-1	5	8	3
C[C@@H](N)P(=O)(O)C[C@H](Cc1ccccc1)C(=O)O	/	-5	-11	/	-4	/
CN(C(=O)c1ccc(OC2CCN(C(=O)c3cccnc3)CC2)cc1)C1CCCCC1	-27	24*	-6	3	-3	4
Cc1ccc(CNC(=O)[C@@H](Cc2ccccc2)NC(=O)[C@H]2O[C@@H](n3ccc(N)nc3=O)[C@H](O)[C@@H]2O)o1	/	18*	0	/	-1	14
CN(C)S(=O)(=O)c1ccc(C(=O)N2CCN(S(=O)(=O)c3ccc4c(c3)OCCO4)CC2)cc1	/	20*	-1	11	-1	1

Assay outcomes from PubChem BioAssay.
